≈ marks a conversion by molar mass, not a printed value. Calls of active or inactive are those of the source. The rule behind the calls is not given here.
How the values were obtained:
[1] = system: Cryptococcus neoformans; assay: Antifungal activity against Cryptococcus neoformans ATCC 90112; type: functional
[2] = system: Candida albicans; assay: Antifungal activity against Candida albicans ATCC 10231; type: functional
[3] = target: T1, Phospholipase B (Cryptococcus neoformans, UniProt Q9P8P2); assay: Inhibition of Cryptococcus neoformans H99 PLB1activity
T1 sequence (Q9P8P2 whole entry): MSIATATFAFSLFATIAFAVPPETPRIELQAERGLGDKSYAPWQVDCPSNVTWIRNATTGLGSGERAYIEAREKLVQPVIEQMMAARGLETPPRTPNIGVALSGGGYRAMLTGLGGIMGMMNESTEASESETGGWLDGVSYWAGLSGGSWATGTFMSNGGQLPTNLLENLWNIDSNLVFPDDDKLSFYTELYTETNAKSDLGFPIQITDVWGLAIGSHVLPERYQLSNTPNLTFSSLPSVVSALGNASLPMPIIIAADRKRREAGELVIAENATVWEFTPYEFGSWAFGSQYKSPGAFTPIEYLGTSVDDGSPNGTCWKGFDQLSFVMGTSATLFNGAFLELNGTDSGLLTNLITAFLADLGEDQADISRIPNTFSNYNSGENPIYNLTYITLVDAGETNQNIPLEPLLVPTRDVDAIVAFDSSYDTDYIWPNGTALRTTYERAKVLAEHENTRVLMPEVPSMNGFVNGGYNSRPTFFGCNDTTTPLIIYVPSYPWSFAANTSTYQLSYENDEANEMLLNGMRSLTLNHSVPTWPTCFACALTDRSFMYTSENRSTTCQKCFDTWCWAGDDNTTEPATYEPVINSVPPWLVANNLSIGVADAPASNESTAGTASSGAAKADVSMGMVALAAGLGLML
In short: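 Secreted enzyme from C. neoformans var. grubii H99 grown 72 h on SDA at 30 °C; cells washed and held 24 h at 37 °C in imidazole buffer pH 5.5, and the cell-free supernatant was used. Radiometric assay at 37 °C, pH 4.0 imidazole acetate, with 1 µg protein, 800 µM DPPC plus [14C]DPPC, for 22 min. Lipids were separated by TLC. Compounds at 0.25–250 µM in triplicate, with inhibition relative to the inhibitor-free control.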

[4] = target: Phospholipase A2, major isoenzyme (Sus scrofa) (UniProt P00592); assay: Inhibition of porcine pancreatic PLA2 activity at 250 uM
Sequence of Phospholipase A2, major isoenzyme (Sus scrofa) (P00592 23-146 limits assumed): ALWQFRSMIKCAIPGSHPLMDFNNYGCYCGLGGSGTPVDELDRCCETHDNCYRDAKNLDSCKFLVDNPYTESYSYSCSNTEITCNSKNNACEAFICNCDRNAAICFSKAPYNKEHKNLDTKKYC
In short: (§1)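 Porcine pancreatic PLA2 was diluted in 10 mM Tris/HCl with 10 mM CaCl2, pH 8.2. It was run in the same radiometric assay as the fungal enzyme at 37 °C, using 800 µM DPPC with [14C]DPPC, for a 1 h reaction. Compounds were tested at 250, 25, 2.5 and 0.25 µM final, and inhibition was relative to the inhibitor-free control.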

[5] = target: Phospholipase A2, major isoenzyme (Sus scrofa) (UniProt P00592); assay: Inhibition of porcine pancreatic PLA2 activity at 25 uM and below; in short: as §1
[6] = system: RBCs; assay: Hemolytic activity as a measure of cytotoxicity against human red blood cells at 35 uM; type: functional, Erythrocyte
[7] = system: RBCs; assay: Hemolytic activity as a measure of cytotoxicity against human red blood cells at 87.5 uM; type: functional, Erythrocyte
[8] = system: RBCs; assay: Hemolytic activity as a measure of cytotoxicity against human red blood cells at 350 uM; type: functional, Erythrocyte
[9] = system: RBCs; assay: Hemolytic activity as a measure of cytotoxicity against human red blood cells at 3.5 uM; type: functional, Erythrocyte
[10] = system: RBCs; assay: Hemolytic activity as a measure of cytotoxicity against human red blood cells at 175 uM; type: functional, Erythrocyte
[11] = system: Aspergillus terreus; assay: Antifungal activity against Aspergillus terreus ATCC 03-232-378; type: functional
[12] = system: Aspergillus flavus; assay: Antifungal activity against Aspergillus flavus ATCC 204 304; type: functional
[13] = system: Fusarium solani; assay: Antifungal activity against Fusarium solani 04-132-4207; type: functional
[14] = system: Lomentospora prolificans; assay: Antifungal activity against Scedosporium prolificans 1-003-040; type: functional
[15] = system: Scedosporium boydii; assay: Antifungal activity against Scedosporium apiospermum 1-003-056; type: functional
[16] = system: Aspergillus fumigatus; assay: Antifungal activity against Aspergillus fumigatus ATCC 204 305; type: functional
[17] = Cryptococcus neoformans, ATCC 90112, read-out: MIC
[18] = Candida albicans, ATCC 10231, read-out: MIC

SMILES | MIC [1, 17] [µM] | MIC [2, 18] [µM] | IC50 [3] [µM] | Activity [6] [%] | Activity [7] [%] | Activity [8] [%] | Activity [9] [%] | Activity [10] [%] | also measured
CC[N+](CC)(CC)CCCCCCCCCCCC[N+](CC)(CC)CC | 11 | 22 | > 250 |  |  |  |  |  | 
CCC[N+](CCC)(CCC)CCCCCCCCCCCC[N+](CCC)(CCC)CCC | 5.5 | 10 | 7 |  |  |  |  |  | 
CCCCCC[N+](CCCCCC)(CCCCCC)CCCCCCCCCCCC[N+](CCCCCC)(CCCCCC)CCCCCC | 17.5 | 8.8 | 7.5 |  |  |  |  |  | inhibition [4]: 90%; inhibition [5]: inactive
CCCCC[N+](CCCCC)(CCCCC)CCCCCCCCCCCC[N+](CCCCC)(CCCCC)CCCCC.[Br-].[Br-] | 5.5 | 5.5 | 3.5 | 0 | 0 | 100 | 0 | 5 | inhibition [4]: 90%; inhibition [5]: inactive
C[N+]1(CCCCCCCCCCCC[N+]2(C)CCOCC2)CCOCC1 | 44 | 88 | > 250 |  |  |  |  |  | 
CCCC[N+]1(CCCCCCCCCCCC[N+]2(CCCC)CCCC2)CCCC1.[Cl-].[Cl-] | 88 | 88 | > 250 | 0 | 0 | 0 | 0 | 0 | 
C(CCCCCC[N+]12CCC(CC1)CC2)CCCCC[N+]12CCC(CC1)CC2 | 350 | ≥ 350 | > 250 |  |  |  |  |  | 
CCCCCCCC[N+](CCCCCCCC)(CCCCCCCC)CCCCCCCCCCCC[N+](CCCCCCCC)(CCCCCCCC)CCCCCCCC | 35 | 100 | > 250 |  |  |  |  |  | 
CCCC[N+](CCCC)(CCCC)CCCCCCCCCCCC[N+](CCCC)(CCCC)CCCC [listing 1 of 2 here] |  |  |  |  |  |  |  |  | inhibition [4]: 90%; inhibition [5]: inactive
C[N+](C)(C)CCCCCCCCCC[N+](C)(C)C.[Br-].[Br-] [DECAMETHONIUM BROMIDE] | ≥ 350 | ≥ 350 | > 250 | 0 | 0 | 0 | 0 | 0 | 
C[N+](C)(C)CCCCCCCCCCCC[N+](C)(C)C.[Br-].[Br-] | 175 | 175 | > 250 | 0 | 0 | 0 | 0 | 0 | inhibition [4]: inactive; inhibition [5]: inactive
C[C@@H]1[C@H](O)[C@@H](C)/C=C/C=C/C=C/C=C/C=C/C=C/C=C/[C@H](O[C@@H]2O[C@H](C)[C@@H](O)[C@H](N)[C@@H]2O)C[C@@H]2O[C@](O)(C[C@@H](O)C[C@@H](O)[C@H](O)CC[C@@H](O)C[C@@H](O)CC(=O)O[C@H]1C)C[C@H](O)[C@H]2C(=O)O [AMPHOTERICIN B] | 0.54 (≈ 0.499 µg/mL) | 0.54 (≈ 0.499 µg/mL) |  |  |  |  |  |  | MIC [11]: 1.1 µM (≈ 1.02 µg/mL); MIC [12]: 0.54 µM (≈ 0.499 µg/mL); MIC [13]: 0.27 µM (≈ 0.25 µg/mL); MIC [14]: 4.3 µM (≈ 3.97 µg/mL); MIC [15]: 0.54 µM (≈ 0.499 µg/mL); MIC [16]: 0.54 µM (≈ 0.499 µg/mL)
CCCC[N+](CCCC)(CCCC)CCCCCCCCCCCC[N+](CCCC)(CCCC)CCCC [listing 2 of 2 here] | 2.2 | 5.5 |  |  |  |  |  |  | 
CC(C)CC[N+](CCCCCCCCCCCC[N+](CCC(C)C)(CCC(C)C)CCC(C)C)(CCC(C)C)CCC(C)C.[Cl-].[Cl-] | 4.4 | 2.2 | > 7.5 | 0 | 4 | 100 | 0 | 30 | inhibition [4]: 90%; inhibition [5]: inactive
CCCC[N+](CCCC)(CCCC)CCCCCCCCCCCC[N+](CCCC)(CCCC)CCCC.[Cl-].[Cl-] |  |  | 10 | 0 | 0 | 100 | 0 | 5 | MIC [1]: 2.2 µM; MIC [11]: 5.5 µM; MIC [12]: 22 µM; MIC [2]: 5.5 µM; MIC [13]: 5.5 µM; MIC [14]: 5.5 µM; MIC [15]: 2.8 µM; MIC [16]: 11 µM
C[N+]1(CCCCCCCCCCCC[N+]2(C)CCCC2)CCCC1 | 175 | 175 | > 250 |  |  |  |  |  | 
CCCC[P+](CCCC)(CCCC)CCCCCCCCCCCC[P+](CCCC)(CCCC)CCCC.[Br-].[Br-] | 2.5 | 8.8 | > 25 | 0 | 0 | 15 | 0 | 0 | 

From ChEMBL document CHEMBL1148608, “Correlation of antifungal activity with fungal phospholipase inhibition using a series of bisquaternary ammonium salts” (J Med Chem, 2006)
